From ChEMBL document CHEMBL1649418, “Pyrimidine derivatives as potent and selective A3 adenosine receptor antagonists” (J Med Chem, 2011)

Experiments:
[1] = molecular target: T1, Adenosine receptor A2b (Homo sapiens) (UniProt P29275); assay: Displacement of [3H]DPCPX from human adenosine A2B receptor expressed in HEK293 cells at 1 uM by liquid scintillation counting; assay type: cell-based
T1 sequence (whole entry): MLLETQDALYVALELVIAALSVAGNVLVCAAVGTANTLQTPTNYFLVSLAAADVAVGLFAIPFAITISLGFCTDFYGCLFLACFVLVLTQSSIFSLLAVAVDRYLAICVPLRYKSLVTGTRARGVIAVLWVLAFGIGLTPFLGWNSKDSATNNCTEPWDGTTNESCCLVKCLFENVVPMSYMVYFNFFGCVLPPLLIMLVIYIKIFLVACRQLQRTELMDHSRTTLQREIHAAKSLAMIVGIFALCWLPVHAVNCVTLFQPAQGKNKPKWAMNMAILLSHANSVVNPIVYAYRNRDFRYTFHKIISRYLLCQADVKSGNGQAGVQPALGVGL

[2] = molecular target: T2, Adenosine receptor A3 (Homo sapiens) (UniProt P0DMS8); assay: Displacement of [3H]NECA from human adenosine A3 receptor expressed in human HeLa cells at 1 uM by liquid scintillation counting; assay type: cell-based
T2 sequence (whole entry): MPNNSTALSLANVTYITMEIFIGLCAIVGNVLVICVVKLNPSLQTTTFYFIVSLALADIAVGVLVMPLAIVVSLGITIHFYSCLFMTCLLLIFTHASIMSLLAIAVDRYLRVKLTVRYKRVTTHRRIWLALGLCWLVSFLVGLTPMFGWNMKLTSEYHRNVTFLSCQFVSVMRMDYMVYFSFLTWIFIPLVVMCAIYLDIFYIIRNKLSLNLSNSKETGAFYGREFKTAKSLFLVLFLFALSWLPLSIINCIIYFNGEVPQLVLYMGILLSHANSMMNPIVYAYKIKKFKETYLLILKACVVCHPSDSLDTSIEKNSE

Adenosine receptor A2a [3] = molecular target: T3, Adenosine receptor A2a (Homo sapiens, UniProt P29274); assay: Displacement of [3H][…] from human adenosine A2A receptor expressed in human HeLa cells at 1 uM by liquid scintillation counting; assay type: cell-based
T3 sequence (P29274 whole entry): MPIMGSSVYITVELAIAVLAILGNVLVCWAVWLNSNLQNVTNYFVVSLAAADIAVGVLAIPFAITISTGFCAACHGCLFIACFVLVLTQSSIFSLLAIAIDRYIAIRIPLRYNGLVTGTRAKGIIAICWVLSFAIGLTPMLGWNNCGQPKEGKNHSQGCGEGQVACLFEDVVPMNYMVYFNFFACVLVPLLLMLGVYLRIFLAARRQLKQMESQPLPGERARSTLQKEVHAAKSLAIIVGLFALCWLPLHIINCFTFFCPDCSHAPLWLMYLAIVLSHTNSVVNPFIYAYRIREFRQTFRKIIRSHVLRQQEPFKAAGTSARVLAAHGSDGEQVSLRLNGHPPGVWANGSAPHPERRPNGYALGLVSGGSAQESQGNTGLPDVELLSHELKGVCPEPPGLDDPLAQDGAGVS

Adenosine receptor A1 = molecular target: T4, Adenosine receptor A1 (Homo sapiens, UniProt P30542); assay: Displacement of [3H]DPCPX from human adenosine A1 receptor expressed in CHO cells by liquid scintillation counting; assay type: cell-based
T4 sequence (P30542 whole entry): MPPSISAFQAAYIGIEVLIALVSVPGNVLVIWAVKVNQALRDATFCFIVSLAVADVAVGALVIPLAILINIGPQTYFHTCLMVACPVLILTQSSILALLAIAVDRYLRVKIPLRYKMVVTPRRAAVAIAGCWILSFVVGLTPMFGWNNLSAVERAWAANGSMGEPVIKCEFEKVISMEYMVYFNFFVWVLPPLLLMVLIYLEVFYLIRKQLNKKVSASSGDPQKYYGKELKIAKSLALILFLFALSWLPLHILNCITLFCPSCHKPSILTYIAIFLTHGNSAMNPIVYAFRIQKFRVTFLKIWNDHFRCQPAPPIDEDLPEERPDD
How it was run: (§1)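 Transfected CHO cell membranes (15 μg) were incubated with [3H]DPCPX at 25 °C for 60 min, with six test concentrations from 0.1 nM to 1 μM. Nonspecific binding was defined with 10 μM R-PIA. Filters were washed four times with ice-cold buffer before scintillation counting. Ki (Cheng–Prusoff) is mean ± SEM, n=3; % displacement at 0.1 μM is n=2.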

Adenosine receptor A2a [4] = molecular target: T3, Adenosine receptor A2a; assay: Displacement of [3H][…] from human adenosine A2A receptor expressed in human HeLa cells by liquid scintillation counting; assay type: cell-based
How it was run: (§2)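 Nonspecific binding was defined with 50 μM NECA. Filters were washed four times with ice-cold buffer, then counted by scintillation. Ki (Cheng–Prusoff) is mean ± SEM, n=3; % displacement at 0.1 μM is n=2.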

Adenosine receptor A3 = molecular target: T5, Adenosine receptor A3 (Homo sapiens, UniProt P0DMS8); assay: Displacement of [3H]NECA from human adenosine A3 receptor expressed in human HeLa cells by liquid scintillation counting; assay type: cell-based; details: read-out: Ki
T5 sequence (P0DMS8 whole entry): T2 sequence (whole entry)
How it was run: (§3)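 HeLa membranes (90 μg) carrying hA3AR were incubated with [3H]NECA (30 nM) at 25 °C for 180 min, with six concentrations from 0.1 nM to 1 μM. Nonspecific binding was defined with 100 μM R-PIA. Filters were washed six times and counted by scintillation.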

Adenosine receptor A2b = molecular target: T6, Adenosine receptor A2b (Homo sapiens, UniProt P29275); assay: Displacement of [3H]DPCPX from human adenosine A2B receptor expressed in HEK293 cells by liquid scintillation counting; assay type: cell-based
T6 sequence (P29275 whole entry): T1 sequence (whole entry)
How it was run: (§4)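 HEK-293 membranes (18 μg) were incubated with [3H]DPCPX (35 nM) at 25 °C for 30 min, with six concentrations from 0.1 nM to 1 μM. Nonspecific binding was defined with 400 μM NECA. Filters were washed six times with ice-cold buffer and counted by scintillation. Ki (Cheng–Prusoff) is mean ± SEM, n=3; % displacement at 0.1 μM is n=2.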

[5] = molecular target: T2, Adenosine receptor A3 (Homo sapiens); assay: Displacement of [3H]NECA from human adenosine A3 receptor expressed in human HeLa cells at 0.1 uM by liquid scintillation counting; assay type: cell-based
How it was run: as §3, with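 “scintillation. Ki (Cheng–Prusoff) is mean ± SEM, n=3; % displacement at 0.1 μM is n=2.” for “scintillation.”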

[6] = molecular target: T1, Adenosine receptor A2b (Homo sapiens); assay: Displacement of [3H]DPCPX from human adenosine A2B receptor expressed in HEK293 cells at 0.1 uM by liquid scintillation counting; assay type: cell-based; how it was run: as §4
[7] = molecular target: T7, Adenosine receptor A1 (Homo sapiens) (UniProt P30542); assay: Displacement of [3H]DPCPX from human adenosine A1 receptor expressed in CHO cells at 0.1 uM by liquid scintillation counting; assay type: cell-based; how it was run: as §1
T7 sequence (whole entry): T4 sequence (P30542 whole entry)

Adenosine receptor A2a [8] = molecular target: T3, Adenosine receptor A2a; assay: Displacement of [3H][…] from human adenosine A2A receptor expressed in human HeLa cells at 0.1 uM by liquid scintillation counting; assay type: cell-based; how it was run: as §2
[9] = molecular target: T2, Adenosine receptor A3 (Homo sapiens); assay: Antagonist activity at human adenosine A3 receptor expressed in human HeLa cells assessed as inhibition of forskolin-stimulated cAMP production by enzyme immunoassay; assay type: functional, cell-based
How it was run: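 Intact cells expressing hA3AR were stimulated with 10 μM forskolin, and receptor activation was induced with 0.1 μM NECA. Antagonist concentration-response curves were run against the NECA-induced cAMP decrease, with cAMP measured by enzyme immunoassay. K_B was derived from IC50, agonist concentration, agonist EC50 and curve slope. Data are mean ± SEM of two separate experiments.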

SMILES	Ki (Adenosine receptor A1)	Ki (Adenosine receptor A2a [4])	Ki (Adenosine receptor A3)	Ki (Adenosine receptor A2b)	inhibition [6]	other results
CC(C)C(=O)Nc1nc(-c2ccccc2)cc(-c2ccccc2)n1						inhibition [1]: 79%; inhibition [2]: 45%; inhibition (Adenosine receptor A2a [3]): 44%
CCC(=O)Nc1cc(-c2ccc3c(c2)OCO3)nc(-c2ccc3c(c2)OCO3)n1	5.28 nM	2540 nM	14.5 nM	1670 nM		
O=C(Nc1nc(-c2ccccc2)cc(-c2ccccc2)n1)C1CCCC1	2.14 nM	196 nM	170 nM			inhibition [1]: 52%
CCCC(=O)Nc1nc(-c2cccs2)cc(-c2cccs2)n1	255 nM	201 nM			3%	inhibition [5]: 24%
CC(=O)Nc1cc(-c2ccoc2)nc(-c2ccoc2)n1		74 nM	10.1 nM	302 nM		inhibition [7]: 1%
COc1ccc(-c2cc(NC(C)=O)nc(-c3ccc(OC)cc3OC)n2)c(OC)c1			5.4 nM		2%	inhibition (Adenosine receptor A2a [8]): 6%; inhibition [7]: 1%; Kb [9]: 3.85 nM
CCCC(=O)Nc1nc(-c2ccsc2)cc(-c2ccsc2)n1	85.7 nM	4570 nM			12%	inhibition [5]: 2%
CCC(=O)Nc1cc(-c2ccccc2F)nc(-c2ccccc2F)n1	31.6 nM	103 nM	160 nM		16%	
CCC(=O)Nc1nc(-c2ccccc2)cc(-c2ccccc2)n1	31.3 nM	554 nM	531 nM	42.5 nM		
CCCC(=O)Nc1cc(-c2ccccc2)nc(-c2ccccc2)n1	19.5 nM	103 nM	171 nM		1%	
CCCC(=O)Nc1cc(-c2ccc(OC)cc2)nc(-c2ccc(OC)cc2)n1			11 nM		1%	inhibition (Adenosine receptor A2a [8]): 4%; inhibition [7]: 8%; Kb [9]: 1.57 nM
CC(=O)Nc1cc(-c2ccco2)nc(-c2ccco2)n1	40.7 nM	8.1 nM	3 nM	12 nM		
CCCC(=O)Nc1nc(-c2ccccc2)cc(-c2ccccc2)n1					14%	inhibition [1]: 54%; inhibition (Adenosine receptor A2a [8]): 3%; inhibition [2]: 38%; inhibition (Adenosine receptor A2a [3]): 7%; inhibition [5]: 17%
CCCC(=O)Nc1cc(-c2cccs2)nc(-c2cccs2)n1	33.3 nM	153 nM	23 nM		8%	
CCCC(=O)Nc1nc(-c2ccccc2F)cc(-c2ccccc2F)n1	23.5 nM	647 nM			6%	inhibition [5]: 15%
CC(=O)Nc1cc(-c2ccccc2)nc(-c2ccccc2)n1	31.2 nM	255 nM	12.1 nM		19%	

SMILES	Ki (Adenosine receptor A1)	Ki (Adenosine receptor A2a [4])	Ki (Adenosine receptor A3)	Ki (Adenosine receptor A2b)	inhibition [6]	other results
CC(=O)Nc1cc(-c2ccc(C)cc2)nc(-c2ccc(C)cc2)n1			4.4 nM		2%	inhibition (Adenosine receptor A2a [8]): 8%; inhibition [7]: 2%; Kb [9]: 3.56 nM
CCC(=O)Nc1nc(-c2ccsc2)cc(-c2ccsc2)n1	367 nM	1890 nM	1280 nM	3250 nM		
CC(C)(C)CC(=O)Nc1cc(-c2ccccc2)nc(-c2ccccc2)n1						inhibition [1]: 4%; inhibition [2]: 39%; inhibition (Adenosine receptor A2a [3]): 32%
CCCC(=O)Nc1cc(-c2ccco2)nc(-c2ccco2)n1	7.8 nM	5.7 nM	9.9 nM	16.4 nM		
CCC(=O)Nc1cc(-c2ccccc2)nc(-c2ccccc2)n1	22.3 nM	84.5 nM	45.5 nM	76.6 nM		
CCC(=O)Nc1nc(-c2ccccc2F)cc(-c2ccccc2F)n1	48.2 nM	424 nM	279 nM	307 nM		
CCCC(=O)Nc1cc(-c2ccc(F)cc2)nc(-c2ccc(F)cc2)n1	82.3 nM	1830 nM	34.8 nM		2%	
CCC(=O)Nc1cc(-c2ccco2)nc(-c2ccco2)n1	15.5 nM	6.4 nM	6.2 nM	20.5 nM		
CCC(=O)Nc1cc(-c2ccc(F)cc2)nc(-c2ccc(F)cc2)n1	83.9 nM	429 nM	12.1 nM		1%	
CCC(=O)Nc1cc(-c2ccsc2)nc(-c2ccsc2)n1	39.4 nM	63.5 nM	64.2 nM	165 nM		
CCC(=O)Nc1cc(-c2ccc(Cl)cc2)nc(-c2ccc(Cl)cc2)n1			25.3 nM		3%	inhibition (Adenosine receptor A2a [8]): 20%; inhibition [7]: 16%; Kb [9]: 3.88 nM
CCC(=O)Nc1cc(-c2ccoc2)nc(-c2ccoc2)n1	132 nM	82.8 nM	12.6 nM	49 nM		
CCC(=O)Nc1nc(-c2ccc(SC)cc2)cc(-c2ccc(SC)cc2)n1	505 nM	183 nM	4430 nM	374 nM		
CCC(=O)Nc1cc(-c2ccc(OC)cc2)nc(-c2ccc(OC)cc2)n1			3.6 nM		3%	inhibition (Adenosine receptor A2a [8]): 1%; inhibition [7]: 8%; Kb [9]: 1.4 nM
CCCC(=O)Nc1cc(-c2ccoc2)nc(-c2ccoc2)n1	65.1 nM	544 nM			1%	inhibition [5]: 3%
CC(=O)Nc1cc(-c2ccc3c(c2)OCO3)nc(-c2ccc3c(c2)OCO3)n1	17.7 nM	3350 nM	3.3 nM		2%	
